How the values were obtained:
[1] = In vitro cytotoxicity against human peripheral blood mononuclear (PBM) cells; type: cell-based
Summary of the method: (§1)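 Uninfected log-phase cells seeded on 10-fold serial drug dilutions: Vero at 5 × 10³, CEM at 2.5 × 10³, and PHA-stimulated PBM at 5 × 10⁴ cells/well. Incubated at 37 °C in 5% CO₂ for 3 days (Vero), 4 days (CEM) or 5 days (PBM). MTT added overnight, then solubilized and read at 570 nm. IC50 by the median effect method.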

CCRF-CEM = assay: Cytotoxicity against CEM cells; type: cell-based; conditions: Homo sapiens; summary of the method: as §1
Vero = assay: Cytotoxicity against Vero cells; type: cell-based; conditions: Chlorocebus sabaeus; summary of the method: as §1
[2] = Anti-viral activity against HIV-1 in human PBM cells; type: functional, cell-based; conditions: PBMC
Summary of the method: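 PHA-stimulated (2-3 days) human PBM cells from healthy seronegative donors, infected in bulk for 1 h with HIV-1 LAI (100 TCID50/1 × 10⁷ cells flask or 200 TCID50/6 × 10⁵ cells/well). Cells then placed on 10-fold serial compound dilutions in RPMI-1640 with IL-2, 5 days at 37 °C. Supernatant RT activity measured by ³H-TTP incorporation on poly(rA)·oligo(dT). EC50 obtained by the median effect method.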

[3] = Antiviral activity against HIV-1xxBRU […] strain in human PBM cells; type: functional; conditions: PBMC
Summary of the method: (§2)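 Molecular infectious clones HIV-1 xxBru and HIV-1 M184Vpitt used in PHA-stimulated human PBM cells. Bulk 1 h infection at 100 TCID50/1 × 10⁷ cells (flask) or 200 TCID50/6 × 10⁵ cells/well. Cells then exposed to 10-fold serial compound dilutions for 5 days at 37 °C. Read-out was pelleted-virus RT activity with ³H-TTP. EC50 by the median effect method.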

[4] = Antiviral activity against (HIV-1M184V) mutant strain in human PBM cells; type: functional; conditions: PBMC; summary of the method: as §2
[5] = biological target: Adenosine deaminase (Bos taurus) (UniProt P56658); assay: Half life value of the compound

SMILES	IC50 [1] [µM]	IC50 (CCRF-CEM) [µM]	IC50 (Vero) [µM]	EC50 [2] [µM]	EC90 [3] [µM]	EC90 [4] [µM]	half-life [5] [min]
O=c1nc(O)ccn1[C@@H]1S[C@H](CO)C=C1F	> 100	> 100	> 100	> 100	–	–	–
Nc1nc2c(ncn2[C@@H]2S[C@H](CO)C=C2F)c(=O)[nH]1	> 100	> 100	> 100	80.5	–	–	–
Nc1ccn([C@@H]2S[C@H](CO)C=C2F)c(=O)n1	> 100	> 100	> 100	1.3	5	125	–
Nc1nc(F)nc2c1ncn2[C@@H]1S[C@H](CO)C=C1F	1.5	1.1	7.6	1.2	–	–	–
Nc1ncnc2c1ncn2[C@@H]1O[C@H](CO)C=C1F	–	–	–	–	–	–	42
Cc1cn([C@@H]2S[C@H](CO)C=C2F)c(=O)nc1O	> 100	> 100	53	92.3	–	–	–
Nc1nc(=O)n([C@@H]2S[C@H](CO)C=C2F)cc1F	> 100	> 100	> 100	11.6	–	–	–
O=c1[nH]cnc2c1ncn2[C@@H]1S[C@H](CO)C=C1F	> 100	> 100	> 100	43.6	–	–	–
Nc1ncnc2c1ncn2[C@@H]1S[C@H](CO)C=C1F	> 100	> 100	> 100	8.1	–	–	33
Nc1ncnc2c1ncn2[C@@H]1O[C@H](CO)[C@@H](O)[C@H]1O [ADENOSINE]	–	–	–	–	–	–	0.5
Nc1ccn([C@@H]2CS[C@H](CO)O2)c(=O)n1 [LAMIVUDINE]	–	–	–	–	0.08	535	–
Cc1cn([C@H]2C[C@H](N=[N+]=[N-])[C@@H](CO)O2)c(=O)[nH]c1=O [ZIDOVUDINE]	> 100	–	–	0.004	0.01	0.003	–

— ChEMBL document CHEMBL1135749, “Stereoselective synthesis and antiviral activity of D-2',3'-didehydro-2',3'-dideoxy-2'-fluoro-4'-thionucleosides” (J Med Chem, 2002)
